The results in this text go back to ChEMBL document CHEMBL4513216, “Probing the Open Global Health Chemical Diversity Library for Multistage-Active Starting Points for Next-Generation Antimalarials” (ACS Infect Dis, 2020).

This data set can be described thus: Toxicity liver stage against HepG2, at 10uM. In kind it is cell-based. On the set-up: test concentration 10 uM, cell line HepG2-A16-CD81EGFP. The following applies: human, HepG2-A16-CD81EGFP cells; read-out: INHIBITION
A digest of the protocol: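 Uninfected HepG2-A16-CD81EGFP cells, 3 × 10^3 per well, 1536-well, plated on prespotted compound at 10 μM final, parasite-free screening media added to match infected plates; puromycin 10 μM positive, DMSO 0.5% negative; run in parallel with 48 h PbLuc assay at 37 °C, 5% CO2; viability by CellTiter-Glo luminescence, normalized to controls.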
With `CCOC(=O)C1CCCCN1Cc1c[nH]nc1-c1ccc(F)cc1F` (stereo not given), the cytotoxicity at 10 µM was -0.545%.

`Cc1ccn(CCC(=O)NCc2ccc(C)o2)n1`: the cytotoxicity at 10 µM is -2.96%.

For `CN1CCCC1CCNC(=O)Nc1ccccc1` (stereo not given), the cytotoxicity at 10 µM was 0.238%. To `COC(=O)CC(c1cccs1)c1oc(C)cc(=O)c1O` (stereo not given) belongs 2.99%; to `Cc1ccccc1OCC(=O)NCC(c1ccc(N(C)C)cc1)N(C)C` (stereo not given), -30.2%; to `CC(C)NC(=O)Cn1cc(OCc2ccc(F)cc2)c(=O)cc1CO`, 4.74%.

On to `COc1cccc(CNC(=O)NC2(c3nc(C)no3)CCCCC2)c1`, for which the cytotoxicity at 10 µM worked out at 4.04%.

Regarding `O=C(c1cnccn1)N1CCC(Oc2ncccc2Cl)CC1`, the cytotoxicity at 10 µM turned out to be 0.566%.

`CCN1CCNC(=O)C12CCN(S(=O)(=O)c1ccc(F)cc1)CC2`: the cytotoxicity at 10 µM was determined as 1.17%. For `COc1ccc(C[C@H]2CN(C(=O)c3ncccn3)CC[C@@H]2OC)cc1`, the cytotoxicity at 10 µM was determined as 4.65%. To `O=c1[nH]nc2c(S(=O)(=O)N3CCOCC3)cccn12` belongs -1.7%; to `CC(CC(=O)O)CC(=O)Nc1sc2c(c1C(N)=O)CCc1ccccc1-2` (stereo not given), 8.26%; to `COC(=O)CC(c1ccc(OC)c(OC)c1)c1oc(C)cc(=O)c1O` (stereo not given), 16.8%. On to `CC1CCCN(C(=O)c2ccn(COc3ccccc3)n2)C1` (stereo not given), for which the cytotoxicity at 10 µM came out at 9.43%.

With `CCCc1nc(NCCCn2cccn2)c2c(n1)c(C)nn2CC`, the cytotoxicity at 10 µM was determined as 7.88%. To `CCn1nc(C)c(NC(=O)c2nnn(Cc3ccccc3)c2OC)c1C` belongs 13.9%; to `COCC(=O)N1Cc2nc3c(C)c(-c4cccs4)nn3c(O)c2C1`, -4.81%; to `CN1C[C@H](c2ccccc2)[C@H]2CN(C(=O)Cc3ccc(O)cc3)CC[C@H]21`, 8.14%.

As for `CC(=O)N1CCCC1CCc1ccnc(-c2cncnc2)c1` (stereo not given), the cytotoxicity at 10 µM stood at 1.24%. As for `Nc1nc(N)c2c(n1)OC1(CCN(C(=O)CC3CCCNC3)CC1)C2` (stereo not given), the figure is 5.03%. To `CN(Cc1ccc(F)cc1)[C@@H]1CN(S(=O)(=O)N(C)C)C[C@H]1O` belongs -1.34%. For `CCn1c(C)nc2cc(NC(=O)CC3CCCCO3)ccc21` (stereo not given), the cytotoxicity at 10 µM came to 5.36%. With `O=C1NCc2ccccc2CC12CCCN(CCCc1ccccc1)C2` (stereo not given), the cytotoxicity at 10 µM came out at 10.3%. To `O=C(c1ccc(Cl)cc1)N1CCC(N2CCCCC2=O)CC1` belongs 7.3%. As to `COc1cc(CNc2nc(C3CC3)no2)cc(OC)c1OC`, the cytotoxicity at 10 µM was -0.291%. To `Cn1c(CS(=O)(=O)Cc2cccc(Cl)c2)cc(=O)n(C)c1=O` belongs 8.17%.

As for `CC(C)(C)C(=O)N1CCCN(c2ncnc3nc(N)ccc23)CC1`, the cytotoxicity at 10 µM worked out at 3.39%. To `NC(=O)N1CCCC(C(=O)NCCOc2ccc(F)c(F)c2)C1` (stereo not given) belongs 2.94%; to `CCN(Cc1ccc2c(c1)OCO2)c1ncc(S(N)(=O)=O)s1`, 8.14%; to `Fc1ccc(C2(NCc3noc(C4CC4)n3)CCC2)cc1`, -0.304%. For the compound `CN(C)c1cc(C(=O)NC2(c3cccc(F)c3)CCOCC2)ccn1`, the cytotoxicity at 10 µM is -1.31%.

Take `Cc1cccc(CNC2(CCO)CCOCC2)c1C`: the cytotoxicity at 10 µM was -14.9%. Regarding `CCc1noc(CC)c1CNC(=O)Nc1ccc2[nH]nnc2c1`, the cytotoxicity at 10 µM amounted to 6%. For the compound `O=C(NCCCO)Nc1cccc(I)c1`, the cytotoxicity at 10 µM is -6.1%. To `Cc1cc(C)n(CCC(=O)OCC(=O)N2CCc3sccc3C2)n1` belongs 8.52%; to `CCn1nc(C)cc1C(=O)NCc1noc(C(C)(C)C)n1`, 8.7%; to `CC(C)(C)C(=O)N1CCN(Cn2nccc2-c2cccnc2)CC1`, 8.27%. Take `CNC(=O)Cn1cc(C#N)c(=O)c2cc(Br)ccc21`: the cytotoxicity at 10 µM was determined as 23.7%. With `CN1CCN(C)C2(CCN(C(=O)CC(F)(F)F)CC2)C1=O`, the cytotoxicity at 10 µM was found to be 1.24%. To `CCN1CC2(CC1=O)CN(C(=O)NC(C)C)CCN(C(=O)NC(C)C)C2` belongs -1.73%. For `CC(C)n1nc(CN2CCCC2=O)c2c1CN(C(=O)c1ccno1)C2`, the cytotoxicity at 10 µM amounted to 3.39%.

In the case of `Cc1ccc(N2CC[C@H](OCC3CC3)[C@@H]2Cc2ccncc2)nn1`, the cytotoxicity at 10 µM turned out to be 8.13%.

In the case of `O=C1CC(c2ccncc2)C2(CCN(Cc3nccs3)CC2)N1` (stereo not given), the cytotoxicity at 10 µM turned out to be 4.8%. As for `COCC(=O)N1CC[C@@H]2O[C@@H](COCc3csc(C)n3)CC[C@@H]21`, the figure is 3.24%. As for `Cn1c(CN2CCN(c3cccnc3)CC2)cc2ccccc21`, the figure is 5.33%; as for `Cc1nn(C)cc1C(C)Nc1ncnc2sccc12` (stereo not given), 14.1%. As for `Cc1nc(N(C)C)nc(NCCc2cnccn2)c1C`, the figure is -1.22%; as for `Cc1c(C2c3nc[nH]c3CCN2CCOCc2ccccc2)cnn1C` (stereo not given), 0.838%. Turning to `O=C(c1ccccn1)N1CCC(c2nccn2Cc2ccncc2)CC1`, the cytotoxicity at 10 µM is 1.94%.

Regarding `CCC[C@@H]1CN(c2ncnc3sccc23)C[C@H]1NS(C)(=O)=O`, the cytotoxicity at 10 µM was -1.25%. Consider `CN(C)C(=O)NCc1cc2n(n1)CCCN(CC1CCCNC1)C2` (stereo not given), for which the cytotoxicity at 10 µM was -4.07%. As for `CCCn1ccnc1CN1CCC(Oc2cccc(F)c2)(C(=O)O)CC1`, the figure is 1%. As for `Cc1nc(N(C)C)ncc1C(=O)N[C@@H]1CCc2ccccc21`, the figure is 5.77%; as for `CN(C)CCN(C)C[C@@H]1CN(C(=O)NC2CCCC2)C[C@@H]1CO`, 1.35%. As for `COCCC1CN(Cc2cn(CCC(N)=O)c3ccccc23)CCO1` (stereo not given), the cytotoxicity at 10 µM is -3.15%.

As to `COc1cc(C)c(C)cc1S(=O)(=O)N(C)CC(=O)Nc1ccon1`, the cytotoxicity at 10 µM was found to be 2.74%. Turning to `O=C(c1cnc(Nc2ccccc2)nc1)N1CCS(=O)(=O)CC1`, the cytotoxicity at 10 µM was -1.01%. For `O=C1CC(c2cccs2)c2snc(C(=O)O)c2N1` (stereo not given), the cytotoxicity at 10 µM is -11.1%. Consider `CC(=O)N1CCC(C(=O)N(C)[C@@H]2CCC[C@@H](N3CCCC3)[C@@H]2O)CC1`, for which the cytotoxicity at 10 µM was -0.156%. `Cc1ccc(CNC(=O)Nc2nncs2)cn1`: the cytotoxicity at 10 µM was -9.12%. Consider `Cc1ccc(-c2nc(CN3CCN(CCO)CC3)co2)cc1`, for which the cytotoxicity at 10 µM is -23.7%.

Turning to `CC(NC(=O)NCCCn1cncn1)c1ccc2c(c1)CC(=O)N2` (stereo not given), the cytotoxicity at 10 µM was -8.01%. To `CCC(=O)N1CCN(C(=O)Cn2cccn2)CC1` belongs 0.661%; to `Cc1nn(C)c(C)c1CCC(=O)N1CCCC(n2cncn2)C1` (stereo not given), -1.4%. To `Cc1ccc(-c2nc(CCNC(=O)NCC(C)(C)C(N)=O)co2)cc1` belongs -10.1%; to `Cc1nn(C)c(N(C)C)c1CNCc1ccccc1Cn1ccnc1`, -15.3%; to `Cc1ccccc1OCCN1CCn2c(C)nnc2C1`, -2.78%. As for `Cc1ccc(C(=O)N2CCC(c3n[nH]c(C4CC4)n3)CC2)cc1F`, the cytotoxicity at 10 µM is -5.5%. As for `Cc1nc(CN(C)C2CCN(CCCOc3ccccc3C)C2)no1` (stereo not given), the figure is 2.24%. To `Cc1ncsc1CNc1cc(N2CCCC2CO)ncn1` (stereo not given) belongs -12.5%; to `CCn1ccnc1CN1CCCN(C(=O)Cc2ccc(F)cc2)CC1`, -15.8%. As for `CC(C)c1nc2c(n1C)CCN(CC(=O)Nc1ccnn1C(C)C)C2`, the figure is -1.3%.

As for `CC(C(=O)NCc1ccc(N2CCNC(=O)C2)cc1)n1cncn1` (stereo not given), the cytotoxicity at 10 µM was -9.21%. As for `CN(Cc1ccco1)C(=O)C1CSCN1C(=O)c1cccnc1` (stereo not given), the figure is -5.28%. On to `COc1c(CNC2CCN(C(C)(C)C)CC2)c(C(C)C)nn1C`, for which the cytotoxicity at 10 µM was -10.9%. To `CCc1cnc(CN(C)C2CCN(CCc3cccs3)C2)o1` (stereo not given) belongs -16.8%. As for `Cc1nc2ccccc2c(=O)n1CCC(=O)N1CCSCC1`, the figure is -6.13%; as for `c1cnn(CC2CN(Cc3ccc(-n4ccnc4)cc3)CCO2)c1` (stereo not given), -3.12%; as for `CCc1noc(CN2CCCC2c2noc(C3CC3)n2)n1` (stereo not given), -3.76%. For the compound `Cn1ccnc1C1(O)CCN(C(=O)CCc2ccccc2)CC1`, the cytotoxicity at 10 µM was determined as 1.37%. As for `CNC(=O)C(C)(C)N1CCC[C@H]1C(=O)NCC(C)C`, the figure is 1.55%; as for `COc1ccc(CN2C[C@H]3CC[C@](O)(c4ccc(C)cn4)[C@H]3C2)c(F)c1`, -1.57%; as for `c1ccc(CN2C[C@H]3CCC[C@@]3(COCC3CC3)C2)nc1`, 1.55%. Turning to `c1cnc(-c2noc(C3CN(Cc4ccc5c(c4)CCO5)C3)n2)nc1`, the cytotoxicity at 10 µM worked out at 0.488%. For `Cn1cccc1C(=O)N1CC[C@H]2[C@H]1CCN2CC1CCOCC1`, the cytotoxicity at 10 µM is -4.81%.

For `Fc1ccccc1CN1C[C@@H]2CN(Cc3cccnc3)CCO[C@@H]2C1`, the cytotoxicity at 10 µM amounted to 9.2%. As to `Cc1nn(C)c(N(C)C)c1CNC1CCc2cc(F)ccc21` (stereo not given), the cytotoxicity at 10 µM is -15.4%. To `Cn1ccc(C(=O)N2C[C@@H]3CN(CC4CC4)CCO[C@@H]3C2)n1` belongs 14.9%; to `Cn1cc(CN2CCC3(CC(=O)N(c4ccc5c(c4)OCO5)C3)C2)cn1` (stereo not given), -4.97%; to `Cc1ccc(-c2n[nH]cc2CNCC2CCN(CC(F)(F)F)C2)o1` (stereo not given), 6.99%. To `O=C(CC1CC1)N1CCC2(CCCN(CCOc3ccccc3)C2)C1` (stereo not given) belongs -0.861%; to `CN(C)C(=O)N[C@H]1CN(Cc2ccc3c(c2)OCO3)[C@@H]2CCCO[C@H]12`, 4.32%. Regarding `O=C1COC2(CCN(CC3CCOCC3)CC2)CN1Cc1ccccn1`, the cytotoxicity at 10 µM was -2.76%. As for `O=C([C@@H]1CSCN1)N1CCC2(CC1)CNCc1ccccc12`, the figure is -2.08%; as for `C1CC(CN2C[C@@H]3CC[C@H]2CN(Cc2nnc(C4CC4)o2)C3)C1`, 1.19%.
